High-throughput results: PubChem BioAssay, several laboratories
PAFAH1B3 inh = PAFAH1B3 (human) inhibition | recombinant PAFAH1B3, FP-rhodamine probe, fluorescence polarization | inhibition, % at 3.39 µM | hit rate 0.28% among 340,000 | AID 492972;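 active = inhibition above the screen-wide average of all tested compounds plus 3 SD, cut at about 25% in these data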;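 note: 0% = enzyme with DMSO only and 100% = wells lacking PAFAH1B3 protein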
PAFAH1B2 FP inh = inhibitors of human PAFAH1B2; P68402; recombinant PAFAH1B2, FP-rhodamine activity probe, fluorescence polarization; inhibition, % at 3.39 µM; hit rate 1.2% among 340,000;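 active = inhibition above the mean of all tested compounds plus 3 SD, cut at about 24% in these data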;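 note: 0% = enzyme with DMSO and 100% = wells lacking PAFAH1B2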
pPAFAH FP inh = pPAFAH (human) enzyme inhibition; inhibition, % at 3.39 µM; recombinant pPAFAH, FP-rhodamine probe fluorescence polarization; hit rate 1.5% among 330,000;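 active = inhibition above the mean inhibition across the screen plus 3 SD, cut at about 25% in these data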;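 note: inhibitors block binding of the rhodamine activity-based probe so polarization drops; 0% = enzyme with DMSO and 100% = wells lacking pPAFAH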
PREPL inhibitor = inhibits the human prolyl oligopeptidase-like enzyme | Q4J6C6 | recombinant PREPL, fluorescence polarization activity-based probe | hit rate 0.68% among 320,000 | inhibition, % at 5.96 µM; in the data active = inhibition above about 43%;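 note: 0% = enzyme with DMSO and 100% = wells lacking enzyme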
Apaf1 inhib = blocks human Apaf-1 apoptosome activity | O14727 | inhibition, % at 20 µM | reconstituted apoptosome caspase-3 activity, DEVD-Rh110 fluorescence | hit rate 0.71% among 330,000; active = inhibition of at least 40% at 20 µM;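 note: plate controls were DMSO wells for no effect and DEVD-CHO caspase inhibitor wells for full effect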
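Material: biochemical Apaf-1 apoptosome reconstitution. Medium: Hepes buffer, pH 7.5. Also added: cytochrome c activation, bis-DEVD rhodamine 110 substrate. Timing: 30 min compound preincubation, 50 min activation, room temperature. Measured by: rhodamine 110 fluorescence at Ex 480/Em 540 nm.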
PAFAH2 inh = inhibitors of human PAFAH2 | recombinant PAFAH2, FP-rhodamine activity probe, fluorescence polarization | Q99487 | inhibition, % at 3.39 µM | hit rate 0.99% among 340,000 | AID 492956;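 active = inhibition above the mean over all tested compounds plus 3 SD, cut at about 30% in these data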;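 note: inhibitors block probe labeling of enzyme so polarization drops; 0% = enzyme with DMSO and 100% = wells lacking PAFAH2 protein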
* hit, by the source's call; . = not tested or not shown. Compounds with a hit are over-represented: about 3.5% of the library has one in this group of screens.

SMILES	PAFAH1B3 inh	PAFAH1B2 FP inh	pPAFAH FP inh	PREPL inhibitor	Apaf1 inhib	PAFAH2 inh
O=C(c1cc(S(=O)(=O)N2CCN(c3ccccc3)CC2)ccc1Cl)N1CCCCCCC1	0	6	32*	-32	22	0
Nc1ccc2oc(-c3ccccc3Cl)cc(=O)c2c1O	6	8	28*	23	16	4
COc1cccc(/C=C2/CCC(CN(C)C)C2=O)c1 (centres undefined)	6	1	.	.	.	0
COc1ccccc1-c1nnc2sc(COc3ccc(Cl)cc3)nn12	-3	26*	1	20	25	6
CC(C)OCCCNC(=O)c1ccc(NC(=O)C2=CSCCO2)cc1	6	6	6	10	3	-4
NC(=O)C(c1ccccc1)c1ccc(C(=O)c2ccccc2)cc1 (centres undefined)	7	4	6	-1	7	-3
CC/C(=C(/CC)c1ccc(O)cc1)c1ccc(O)cc1	1	8	2	7	-151	10
CC1CCN(S(=O)(=O)c2ccc3c(c2)oc(=O)n3C)CC1	6	25*	0	14	5	-6
O=C(O)c1ncn(Cc2ccc(Br)cc2)c1C(=O)O	8	25*	1	-2	-12	9
Cc1cccc(C(=O)NC2CC3CCC(C2)N3C)c1 (centres undefined)	7	5	.	.	6	0
O=C(Cc1ccccc1)NC(CSSCC(NC(=O)Cc1ccccc1)C(=O)O)C(=O)O (centres undefined)	3	1	.	.	.	-4
O=C(CSc1nnc(CNc2ccc(Cl)cc2)o1)Nc1nc2c(s1)CCCC2	6	24*	22	17	14	12
O=C(NCc1ccccc1)c1sc(=S)n2c1[nH]c(=O)c1ccccc12	31*	54*	34*	18	2	42*
COc1ccccc1N(Cc1ccccc1)S(=O)(=O)c1cccc(C(=O)O)c1	8	7	34*	-2	4	-2
Oc1c(Cl)cc(Cl)cc1/C=N/c1nc(-c2ccc(Cl)cc2)cs1	4	48*	15	15	11	8
O=C1CCN(Cc2ccccc2)S(=O)(=O)c2c(F)cc(F)cc21	16	6	4	-6	1	1
Cc1ccccc1C(=O)N1CCC(C(=O)NC(C)c2ccc(-n3ccnc3)cc2)CC1 (centres undefined)	14	11	-4	2	9	-1
O=C(COC(=O)c1ccc2c(c1)C(=O)N(CCc1ccccc1)C2=O)Nc1ccc(OC(F)F)cc1	7	5	25*	4	12	-4
O=C(COC(=O)CC1CCCC1)Nc1ccc(OC(F)F)cc1	3	1	28*	-3	-2	62*
COc1cc(NC(=O)c2cccc(C)c2)c(OC)cc1NC(=O)CN1CCOCC1	1	7	8	18	-4	5
COC(=O)c1ccc(NC(=O)CN2C(=O)NC3(CCC(C)CC3)C2=O)cc1 (centres undefined)	-11	9	0	15	1	-4
COc1ccc(N(Cc2cc3cccc(C)c3[nH]c2=O)S(=O)(=O)c2ccc(Cl)cc2)cc1	3	1	1	-32	14	-5
COc1ccc(OC)c(C(=O)CN2CCN(S(=O)(=O)c3ccc(Br)cc3)CC2)c1	5	29*	7	-4	9	3
Cc1[nH]n(-c2ncc(-c3ccccc3)s2)c(=O)c1C(c1ccc(Br)cc1)C(C#N)C#N (centres undefined)	11	2	27*	6	13	30
Cc1cc(=O)[nH]c(SCC(=O)N2CC3(C)CC2CC(C)(C)C3)n1 (centres undefined)	-3	16	3	18	-1	29
SMILES	PAFAH1B3 inh	PAFAH1B2 FP inh	pPAFAH FP inh	PREPL inhibitor	Apaf1 inhib	PAFAH2 inh
COc1cccc([C@@H]2CC=C(C(=O)O)[C@H](c3cccc(Cl)c3)N2S(=O)(=O)c2ccc(C)cc2)c1	-4	21	3	-1	15	1
Nc1cc(Cl)nc(N/N=C/c2c(O)ccc3ccccc23)n1	8	6	15	43*	9	-4
CC(C)(C)c1ccc(C(=O)NCC(=O)OCC(=O)N2CCN(S(=O)(=O)c3ccc(Cl)cc3)CC2)cc1	6	15	12	7	14	-14
O=S(=O)(c1ccc(Cl)cc1)N1CCN(CCc2ccccc2)CC1	13	28*	-10	-37	18	1
Cc1cc(NCCc2ccc(Cl)cc2)n2ncnc2n1	-3	24*	4	16	-14	-3
CC1CCCC(C)N1C(=O)CSc1nnc(COc2ccc(F)cc2)o1 (centres undefined)	7	10	3	18	5	2
Cc1ccc(OCCC(=O)OCC(=O)N2CCN(S(=O)(=O)c3ccc(Cl)cc3)CC2)cc1	4	28*	16	7	23	-6
Cc1ccc(S(=O)(=O)N2CCN(C(=O)CSc3ccc(F)cc3)CC2)cc1	15	26*	2	-28	11	2
CN1C(=O)c2ccccc2N(C)C1c1cccc(O)c1 (centres undefined)	1	-1	4	3	5	1
Cc1ccc(-c2csc(Cc3nc(-c4ccc5c(c4)CCC(=O)N5)cs3)n2)cc1	11	3	26*	19	2	10
O=C(O)C1CCN(S(=O)(=O)c2ccc(Cl)s2)CC1	8	27*	-2	1	-6	1
Cc1ccc(C)c(OCCC(=O)OCC(=O)NNC(=O)c2ccccc2)c1	3	2	31*	-1	0	0
N=c1n(CCN2CCCCC2)c2ccccc2n1CC(O)c1ccc(Cl)c(Cl)c1 (centres undefined)	3	-1	4	50*	9	-9
CC(C)(C)c1cc(OC(=O)C2CCCC2)ccc1O	13	92*	-3	21	20	4
COc1ccc(S(=O)(=O)N2CCN(Cc3ccc(Cl)cc3)CC2)cc1	-5	5	8	-13	6	1
COc1ccc(-n2c3c(c(=O)[nH]c2=O)C(NS(=O)(=O)c2ccc(Cl)cc2)(C(F)(F)F)C(=O)N3)cc1 (centres undefined)	6	-2	5	15	-7	-5
COC(=O)C1=C(CSc2nc3c(cc2C#N)CN(C)CC3)OC(N)=C(C#N)C1c1ccccc1F (centres undefined)	9	11	28*	25	27	15
CC(C)c1ccc(-c2cc(C(=O)N3CCOCC3)c3cc(Br)ccc3n2)cc1	8	0	3	11	25	-6
CCOc1ccc(OCCC(=O)OCC(=O)N2CCN(S(=O)(=O)c3ccc(C)cc3)CC2)cc1	3	8	4	17	4	0
Cc1noc(C)c1CSCC(=O)Nc1ccccc1N1CCCCC1	2	30*	7	8	17	-4
